Measurements as given in ChEMBL document CHEMBL3632558, “Synthesis, antimycobacterial and antibacterial activity of l-[(1R,2S)-2-fluorocyclopropyl]naphthyridone derivatives containing an oxime-functionalized pyrrolidine moiety” (2015).
Values after ≈ are worked out from the molar mass of the structure shown.

Columns and labels:
Assay type in all cases: functional
Staphylococcus aureus [1] = test: Antibacterial activity against methicillin-sensitive Staphylococcus aureus 14-4 after 18 to 24 hrs
Summary of the method: (§1)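 MIC by standard NCCLS reference procedure (M100-S11); lowest concentration of compound inhibiting visible bacterial growth after incubation at 35 °C for 18–24 h, read as complete inhibition of growth. Ciprofloxacin, levofloxacin and moxifloxacin run alongside as reference agents.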

Pseudomonas aeruginosa [2] = test: Antibacterial activity against Pseudomonas aeruginosa 14-14 after 18 to 24 hrs; summary of the method: as §1
Escherichia coli [3] = test: Antibacterial activity against ESBL-positive Escherichia coli 14-1 after 18 to 24 hrs; summary of the method: as §1
Staphylococcus aureus [4] = test: Antibacterial activity against methicillin-resistant Staphylococcus aureus 14-4 after 18 to 24 hrs
Klebsiella pneumoniae [5] = test: Antibacterial activity against ESBL-positive Klebsiella pneumoniae 14-19 after 18 to 24 hrs; summary of the method: as §1
Escherichia coli [6] = test: Antibacterial activity against Escherichia coli ATCC 25922 after 18 to 24 hrs; summary of the method: as §1
Enterococcus faecium [7] = test: Antibacterial activity against Enterococcus faecium 14-5 after 18 to 24 hrs; summary of the method: as §1
Klebsiella pneumoniae [8] = test: Antibacterial activity against Klebsiella pneumoniae 14-1 after 18 to 24 hrs; summary of the method: as §1
Klebsiella pneumoniae [9] = test: Antibacterial activity against Klebsiella pneumoniae 14-2 after 18 to 24 hrs; summary of the method: as §1
Staphylococcus aureus [10] = test: Antibacterial activity against methicillin-sensitive Staphylococcus aureus 14-1 after 18 to 24 hrs; summary of the method: as §1
Escherichia coli [11] = test: Antibacterial activity against Escherichia coli 14-1 after 18 to 24 hrs; summary of the method: as §1
Enterococcus faecium [12] = test: Antibacterial activity against Enterococcus faecium 14-6 after 18 to 24 hrs; summary of the method: as §1
[13] = system: Staphylococcus epidermidis; test: Antibacterial activity against methicillin-resistant Staphylococcus epidermidis 14-22 after 18 to 24 hrs
Enterococcus faecalis [14] = test: Antibacterial activity against Enterococcus faecalis 14-2 after 18 to 24 hrs; summary of the method: as §1
Klebsiella pneumoniae [15] = test: Antibacterial activity against Klebsiella pneumoniae 14-4 after 18 to 24 hrs; summary of the method: as §1
[16] = system: Staphylococcus epidermidis; test: Antibacterial activity against methicillin-resistant Staphylococcus epidermidis 14-21 after 18 to 24 hrs
Pseudomonas aeruginosa [17] = test: Antibacterial activity against Pseudomonas aeruginosa 14-15 after 18 to 24 hrs; summary of the method: as §1
[18] = system: Staphylococcus epidermidis; test: Antibacterial activity against methicillin-resistant Staphylococcus epidermidis 14-37 after 18 to 24 hrs
Enterococcus faecium [19] = test: Antibacterial activity against Enterococcus faecium 14-2 after 18 to 24 hrs; summary of the method: as §1
[20] = system: Staphylococcus epidermidis; test: Antibacterial activity against methicillin-sensitive Staphylococcus epidermidis 14-2 after 18 to 24 hrs; summary of the method: as §1
Staphylococcus aureus [21] = test: Antibacterial activity against Staphylococcus aureus CMCC 26003 after 18 to 24 hrs; summary of the method: as §1
Escherichia coli [22] = test: Antibacterial activity against ESBL-positive Escherichia coli 14-2 after 18 to 24 hrs; summary of the method: as §1
Enterococcus faecalis [23] = test: Antibacterial activity against Enterococcus faecalis 14-1 after 18 to 24 hrs; summary of the method: as §1
Staphylococcus aureus [24] = test: Antibacterial activity against methicillin-sensitive Staphylococcus aureus 14-2 after 18 to 24 hrs; summary of the method: as §1
Pseudomonas aeruginosa [25] = test: Antibacterial activity against Pseudomonas aeruginosa 14-9 after 18 to 24 hrs; summary of the method: as §1
Klebsiella pneumoniae [26] = test: Antibacterial activity against Klebsiella pneumoniae 14-3 after 18 to 24 hrs; summary of the method: as §1
[27] = system: Mycobacterium tuberculosis; test: Antimycobacterial activity against Mycobacterium tuberculosis H37Rv ATCC 27294 by alamar blue assay
Summary of the method: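 Microplate Alamar Blue Assay; MIC is the lowest concentration giving ≥90% reduction in fluorescence relative to the mean of replicate bacterium-only controls. MDR strain 6133 is resistant to isoniazid and rifampicin.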

[28] = system: Staphylococcus epidermidis; test: Antibacterial activity against methicillin-resistant Staphylococcus epidermidis 14-39 after 18 to 24 hrs
Pseudomonas aeruginosa [29] = test: Antibacterial activity against Pseudomonas aeruginosa ATCC 27853 after 18 to 24 hrs; summary of the method: as §1
Pseudomonas aeruginosa [30] = test: Antibacterial activity against Pseudomonas aeruginosa 14-16 after 18 to 24 hrs; summary of the method: as §1
Escherichia coli [31] = test: Antibacterial activity against Escherichia coli 14-2 after 18 to 24 hrs; summary of the method: as §1
Staphylococcus aureus [32] = test: Antibacterial activity against methicillin-resistant Staphylococcus aureus 14-5 after 18 to 24 hrs
Klebsiella pneumoniae [33] = test: Antibacterial activity against ESBL-positive Klebsiella pneumoniae 14-17 after 18 to 24 hrs; summary of the method: as §1
Streptococcus pneumoniae = test: Antibacterial activity against Streptococcus pneumoniae ATCC 19615 after 18 to 24 hrs; summary of the method: as §1
Klebsiella pneumoniae [34] = test: Antibacterial activity against ESBL-positive Klebsiella pneumoniae 14-18 after 18 to 24 hrs; summary of the method: as §1
Enterococcus faecium [35] = test: Antibacterial activity against Enterococcus faecium 14-1 after 18 to 24 hrs; summary of the method: as §1
Pseudomonas aeruginosa [36] = test: Antibacterial activity against Pseudomonas aeruginosa 14-19 after 18 to 24 hrs; summary of the method: as §1
Staphylococcus aureus [37] = test: Antibacterial activity against methicillin-sensitive Staphylococcus aureus 14-3 after 18 to 24 hrs; summary of the method: as §1

Row | Compound | MIC (Staphylococcus aureus [1]) | MIC (Pseudomonas aeruginosa [2]) | MIC (Escherichia coli [3]) | MIC (Staphylococcus aureus [4]) | MIC (Klebsiella pneumoniae [5]) | MIC (Escherichia coli [6]) | MIC (Enterococcus faecium [7]) | MIC (Klebsiella pneumoniae [8]) | MIC (Klebsiella pneumoniae [9]) | MIC (Staphylococcus aureus [10]) | MIC (Escherichia coli [11]) | MIC (Enterococcus faecium [12]) | MIC [13] | MIC (Enterococcus faecalis [14]) | MIC (Klebsiella pneumoniae [15]) | MIC [16] | MIC (Pseudomonas aeruginosa [17]) | MIC [18] | MIC (Enterococcus faecium [19]) | MIC [20] | further results
1 | COc1ccc(CO/N=C2\CN(c3nc4c(cc3F)c(=O)c(C(=O)O)cn4[C@@H]3C[C@@H]3F)CC2CN)cc1 (stereo partly specified) | 0.03 µg/mL (≈ 0.0584 µM) | 8 µg/mL (≈ 15.6 µM) | < 0.008 µg/mL | 16 µg/mL (≈ 31.2 µM) | 128 µg/mL (≈ 249 µM) | < 0.008 µg/mL | 8 µg/mL (≈ 15.6 µM) | 128 µg/mL (≈ 249 µM) | 128 µg/mL (≈ 249 µM) | 2 µg/mL (≈ 3.89 µM) | 32 µg/mL (≈ 62.3 µM) | 8 µg/mL (≈ 15.6 µM) | 4 µg/mL (≈ 7.79 µM) | < 0.008 µg/mL | 128 µg/mL (≈ 249 µM) | 4 µg/mL (≈ 7.79 µM) | 16 µg/mL (≈ 31.2 µM) | 16 µg/mL (≈ 31.2 µM) | 2 µg/mL (≈ 3.89 µM) | 32 µg/mL (≈ 62.3 µM) | MIC (Staphylococcus aureus [21]): < 0.008 µg/mL; MIC (Escherichia coli [22]): 64 µg/mL (≈ 125 µM); MIC (Enterococcus faecalis [23]): 32 µg/mL (≈ 62.3 µM); MIC (Staphylococcus aureus [24]): < 0.008 µg/mL; MIC (Pseudomonas aeruginosa [25]): 8 µg/mL (≈ 15.6 µM); MIC (Klebsiella pneumoniae [26]): 128 µg/mL (≈ 249 µM); MIC90 [27]: 0.353 µg/mL (≈ 0.687 µM); MIC [28]: 8 µg/mL (≈ 15.6 µM); MIC (Pseudomonas aeruginosa [29]): 4 µg/mL (≈ 7.79 µM); MIC (Pseudomonas aeruginosa [30]): 8 µg/mL (≈ 15.6 µM); MIC (Escherichia coli [31]): 32 µg/mL (≈ 62.3 µM); MIC (Staphylococcus aureus [32]): 8 µg/mL (≈ 15.6 µM); MIC (Klebsiella pneumoniae [33]): 8 µg/mL (≈ 15.6 µM); MIC (Streptococcus pneumoniae): 0.015 µg/mL (≈ 0.0292 µM); MIC (Klebsiella pneumoniae [34]): 8 µg/mL (≈ 15.6 µM); MIC (Enterococcus faecium [35]): 2 µg/mL (≈ 3.89 µM); MIC (Pseudomonas aeruginosa [36]): 16 µg/mL (≈ 31.2 µM); MIC (Staphylococcus aureus [37]): 0.015 µg/mL (≈ 0.0292 µM)
2 | NCC1CN(c2nc3c(cc2F)c(=O)c(C(=O)O)cn3[C@@H]2C[C@@H]2F)C/C1=N\OCc1ccc(Br)cc1 (stereo partly specified) | < 0.008 µg/mL | 8 µg/mL (≈ 14.2 µM) | 4 µg/mL (≈ 7.11 µM) | 16 µg/mL (≈ 28.5 µM) | > 128 µg/mL | 0.125 µg/mL (≈ 0.222 µM) | 8 µg/mL (≈ 14.2 µM) | 128 µg/mL (≈ 228 µM) | 128 µg/mL (≈ 228 µM) | 2 µg/mL (≈ 3.56 µM) | 64 µg/mL (≈ 114 µM) | 16 µg/mL (≈ 28.5 µM) | 2 µg/mL (≈ 3.56 µM) | 0.125 µg/mL (≈ 0.222 µM) | 128 µg/mL (≈ 228 µM) | 4 µg/mL (≈ 7.11 µM) | 8 µg/mL (≈ 14.2 µM) | 16 µg/mL (≈ 28.5 µM) | 2 µg/mL (≈ 3.56 µM) | 16 µg/mL (≈ 28.5 µM) | MIC (Staphylococcus aureus [21]): < 0.008 µg/mL; MIC (Escherichia coli [22]): 64 µg/mL (≈ 114 µM); MIC (Enterococcus faecalis [23]): 32 µg/mL (≈ 56.9 µM); MIC (Staphylococcus aureus [24]): < 0.008 µg/mL; MIC (Pseudomonas aeruginosa [25]): 8 µg/mL (≈ 14.2 µM); MIC (Klebsiella pneumoniae [26]): 128 µg/mL (≈ 228 µM); MIC90 [27]: 0.375 µg/mL (≈ 0.667 µM); MIC [28]: 8 µg/mL (≈ 14.2 µM); MIC (Pseudomonas aeruginosa [29]): 4 µg/mL (≈ 7.11 µM); MIC (Pseudomonas aeruginosa [30]): 8 µg/mL (≈ 14.2 µM); MIC (Escherichia coli [31]): 64 µg/mL (≈ 114 µM); MIC (Staphylococcus aureus [32]): 16 µg/mL (≈ 28.5 µM); MIC (Klebsiella pneumoniae [33]): 8 µg/mL (≈ 14.2 µM); MIC (Streptococcus pneumoniae): < 0.008 µg/mL; MIC (Klebsiella pneumoniae [34]): 8 µg/mL (≈ 14.2 µM); MIC (Enterococcus faecium [35]): 2 µg/mL (≈ 3.56 µM); MIC (Pseudomonas aeruginosa [36]): 16 µg/mL (≈ 28.5 µM); MIC (Staphylococcus aureus [37]): 0.015 µg/mL (≈ 0.0267 µM)
